Test results published in ChEMBL document CHEMBL5252538, “β-Lactam analogues of combretastatin A-4 prevent metabolic inactivation by glucuronidation in chemoresistant HT-29 colon cancer cells” (Eur J Med Chem, 2017).
pIC50: −log10 of the molar value. Active and inactive are the calls of the source. The rule behind the calls is not given here.

Tests used:
MCF7 = test: Antiproliferative activity against […] human MCF7 cells assessed as inhibition of cell growth incubated for 72 hrs by alamar blue assay; assay type: functional, cell-based; settings: MCF7, 72 h
Method in brief: (§1)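 Cells seeded 24 h before treatment (HL-60 4 × 10⁴, MCF-7 5 × 10³ per well), then given medium, vehicle (1% ethanol v/v) or serial dilutions (eight concentrations) for 72 h. Alamar Blue (10% v/v) added for 3–5 h at 37 °C in the dark, fluorescence read at ex 530/em 590 nm. Viability expressed relative to vehicle (100%), IC50 from dose–response curves; three experiments in triplicate.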

HL-60 = test: Antiproliferative activity against […] human HL-60 cells assessed as inhibition of cell growth incubated for 72 hrs by alamar blue assay; assay type: functional, cell-based; settings: HL-60, 72 h; method in brief: as §1
HT-29 [1] = test: Antiproliferative activity against combretastatin A-4 resistant human HT-29 cells assessed as inhibition of cell growth incubated for 72 hrs by SRB assay; assay type: functional, cell-based; settings: HT-29, 72 h
Method in brief: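 HT-29 (DMEM Glutamax, 10% FBS) seeded at 1 × 10⁴ cells/well, treated after 24 h with vehicle (1% ethanol v/v) or serial dilutions (eight concentrations) for 72 h; viability measured by sulforhodamine B protocol. Percent viability relative to vehicle control, IC50 from dose–response curves; mean of three experiments in triplicate.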

[2] = tested on: Panel NCI-60 (60 carcinoma cell lines); test: Antiproliferative activity against human panel NCI-60 (60 carcinoma cell lines) assessed as inhibition of cell growth at 10 uM incubated for 72 hrs by SRB assay; assay type: functional, cell-based
Tubulin (Bos taurus) = Tubulin (Bos taurus) (UniProt Q6B856+Q862L2+Q862F3); test: Inhibition of bovine tubulin polymerisation assessed as fold reduction in Vmax at 10 uM measured every 30 secs for 30 mins by spectrophotometric method relative to control; assay type: protein assay
HT-29 [3] = test: Induction of cell cycle arrest in human HT-29 cells assessed as accumulation of cells at G0/G1 phase at 1 uM incubated for 24 hrs by RAase A/PI staining based flow cytometry analysis (reference value: 57%); assay type: functional
HT-29 [4] = test: Induction of cell cycle arrest in human HT-29 cells assessed as accumulation of cells at G2/M phase at 1 uM incubated for 24 hrs by RAase A/PI staining based flow cytometry analysis (reference value: 16%); assay type: functional
HT-29 [5] = test: Induction of cell cycle arrest in human HT-29 cells assessed as accumulation of cells at G0/G1 phase at 1 uM incubated for 24 hrs in presence of 2,3-bis(amino((2aminophenyl)thio)methylene)succinonitrile by RAase A/PI staining based flow cytometry analysis (reference value: 57%); assay type: functional
HT-29 [6] = test: Induction of cell cycle arrest in human HT-29 cells assessed as accumulation of cells at G2/M phase at 1 uM incubated for 24 hrs in presence of 2,3-bis(amino((2-aminophenyl)thio)methylene)succinonitrile by RAase A/PI staining based flow cytometry analysis (reference value: 16%); assay type: functional
Tubulin (Homo sapiens) = Tubulin (Homo sapiens) (UniProt P68371+Q9H4B7+P0DPH7+P68366+Q13509+Q71U36+P04350+Q3ZCM7+P07437+P68363+Q9BQE3+Q6PEY2+Q13885+Q9BVA1+Q9BUF5); test: Induction of microtubule disruption in human HT-29 cells assessed as effect on microtubule organization at 1 uM incubated for 16 hrs by immunofluorescence based confocal microscopic analysis; assay type: cell-based
[7] = target: Tubulin beta (Homo sapiens) (UniProt P68371+Q9H4B7+Q13509+P04350+Q3ZCM7+P07437+Q13885+Q9BVA1+Q9BUF5+A6NNZ2); test: Binding affinity to colchicine binding site of beta-tubulin in human MCF7 cells assessed as inhibition of beta-tubulin-EBI adduct formation at 10 uM pretreated for 2 hrs followed by EBI addition and measured after 1.5 hrs by Western blot analysis; assay type: cell-based; settings: time 3.5 hrs
Method in brief: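 Cells seeded at 5 × 10⁴/well, grown overnight, treated with vehicle (0.1% ethanol v/v) or compound (10 µM) for 2 h, then EBI (100 µM) added for 1.5 h. Cells washed with ice-cold PBS, lysed in Laemmli buffer, run on SDS-PAGE, blotted and probed for β-tubulin to detect the faster-migrating β-tubulin–EBI adduct; GAPDH reprobe for loading; three independent experiments.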

Row | Structure (SMILES) | pIC50 (MCF7) | pIC50 (HL-60) | pIC50 (HT-29 [1]) | other results
1 | CCSc1ccc(C2N(c3cc(OC)c(OC)c(OC)c3)C(=O)C2(Cl)Cl)cc1 (racemic) | 6.18 | 6.32 | 6.26 | –
2 | COc1cc(N2C(=O)C(Cl)C2c2ccc(SC)cc2)cc(OC)c1OC (racemic) | 7.14 | 6.28 | 6.86 | inhibition [2]: Active; fold change (FC) (Tubulin (Bos taurus)): 2
3 | COc1ccc(C2CC(=O)N2c2cc(OC)c(OC)c(OC)c2)cc1O (racemic) | 8.22 | 8.10 | 6.28 | –
4 | CCOc1ccc(C2C(Oc3ccccc3)C(=O)N2c2cc(OC)c(OC)c(OC)c2)cc1 (racemic) | 7.16 | 6.31 | 6.41 | –
5 | CCOc1ccc(C2C(Cl)C(=O)N2c2cc(OC)c(OC)c(OC)c2)cc1 (racemic) | 7.06 | 6.68 | 6.69 | –
6 | CCOc1ccc(C2C(O)C(=O)N2c2cc(OC)c(OC)c(OC)c2)cc1 (mixture of isomers) | 8.15 | 7.96 | 7.82 | –
7 | COc1ccc(/C=C\c2cc(OC)c(OC)c(OC)c2)cc1O [COMBRETASTATIN A4] | 8.46 | 8.72 | 5.38 | Activity (HT-29 [3]): 52%; Activity (HT-29 [4]): 15%; Activity (HT-29 [5]): 14%; Activity (HT-29 [6]): 50%; fold change (FC) (Tubulin (Bos taurus)): 2; Activity (Tubulin (Homo sapiens)): inactive; inhibition [7]: Active
8 | CCOc1ccc(C2CC(=O)N2c2cc(OC)c(OC)c(OC)c2)cc1 (racemic) | 7.19 | 7.06 | 7.19 | –
9 | COc1ccc(C2C(O)C(=O)N2c2cc(OC)c(OC)c(OC)c2)cc1O (racemic) | 8.52 | 8.30 | 6.33 | –
10 | COc1cc(N2C(=O)C(Oc3ccccc3)C2c2ccc(SC)cc2)cc(OC)c1OC (mixture of isomers) | 6.82 | 6.41 | 6.47 | –
11 | COc1cc(N2C(=O)C(Cl)(Cl)C2c2ccc(SC)cc2)cc(OC)c1OC (racemic) | 6.54 | 6.65 | 6.51 | –
12 | CCSc1ccc(C2CC(=O)N2c2cc(OC)c(OC)c(OC)c2)cc1 (racemic) | 6.85 | 6.69 | 6.51 | –
13 | COc1cc(N2C(=O)C(c3ccccc3)C2c2ccc(O)cc2)cc(OC)c1OC (mixture of isomers) | < 4.30 | < 4.30 | < 4.30 | –
14 | CCSc1ccc(C2C(c3ccccc3)C(=O)N2c2cc(OC)c(OC)c(OC)c2)cc1 (racemic) | 6.42 | 6.37 | 5.50 | –
15 | COc1ccc(C2N(c3cc(OC)c(OC)c(OC)c3)C(=O)C2(Cl)Cl)cc1 (racemic) | 6.88 | 6.84 | 6.57 | –
16 | COc1ccc(C2CC(=O)N2c2cc(OC)c(OC)c(OC)c2)cc1 (racemic) | – | 7.12 | 7.19 | –

Row | Structure (SMILES) | pIC50 (MCF7) | pIC50 (HL-60) | pIC50 (HT-29 [1]) | other results
17 | CCOc1ccc(C2C(c3ccccc3)C(=O)N2c2cc(OC)c(OC)c(OC)c2)cc1 (racemic) | 7.30 | 7.13 | 7.12 | –
18 | COc1ccc(C2C(O)C(=O)N2c2cc(OC)c(OC)c(OC)c2)cc1 (racemic) | 8.40 | 7.89 | 7.92 | –
19 | C=CC1C(=O)N(c2cc(OC)c(OC)c(OC)c2)C1c1ccc(OC)cc1 (racemic) | 7.77 | 7.48 | 8.00 | –
20 | COc1ccc(C2C(Oc3ccccc3)C(=O)N2c2cc(OC)c(OC)c(OC)c2)cc1 (racemic) | 7.64 | 7.72 | 7.28 | –
21 | C=CC1C(=O)N(c2cc(OC)c(OC)c(OC)c2)C1c1ccc(SC)cc1 (racemic) | 7.29 | 7.21 | 6.95 | fold change (FC) (Tubulin (Bos taurus)): 3.4
22 | CCOc1ccc(C2N(c3cc(OC)c(OC)c(OC)c3)C(=O)C2(Cl)Cl)cc1 (racemic) | 6.57 | 6.74 | 6.49 | –
23 | COc1cc(N2C(=O)C(C3CC3)C2c2ccc(SC)cc2)cc(OC)c1OC (racemic) | 6.88 | 6.55 | 6.69 | –
24 | COc1ccc(C2C(Cl)C(=O)N2c2cc(OC)c(OC)c(OC)c2)cc1 (racemic) | 7.25 | 6.79 | 6.87 | –
25 | CCSc1ccc(C2C(Oc3ccccc3)C(=O)N2c2cc(OC)c(OC)c(OC)c2)cc1 (mixture of isomers) | 6.68 | 6.29 | 6.20 | –
26 | C=CC1C(=O)N(c2cc(OC)c(OC)c(OC)c2)C1c1ccc(SCC)cc1 (racemic) | 6.74 | 6.49 | 6.59 | –
27 | CCSc1ccc(C2C(Cl)C(=O)N2c2cc(OC)c(OC)c(OC)c2)cc1 (racemic) | 6.60 | 6.41 | 6.62 | –
28 | C=CC1C(=O)N(c2cc(OC)c(OC)c(OC)c2)C1c1ccc(OCC)cc1 (racemic) | 7.85 | 7.46 | 7.01 | –
29 | CCSc1ccc(C2C(O)C(=O)N2c2cc(OC)c(OC)c(OC)c2)cc1 (racemic) | 8.22 | 7.80 | 7.92 | –
30 | COc1ccc([C@@H]2[C@@H](Oc3ccccc3)C(=O)N2c2cc(OC)c(OC)c(OC)c2)cc1O (relative stereo) | 7.64 | 8.15 | 6.16 | –
31 | CCSc1ccc(C2C(C3CC3)C(=O)N2c2cc(OC)c(OC)c(OC)c2)cc1 (racemic) | 6.22 | 6.10 | 5.81 | –
32 | COc1cc(N2C(=O)CC2c2ccc(SC)cc2)cc(OC)c1OC (racemic) | 7.17 | 7.16 | 6.97 | –
